Compounds with a hit are over-represented: about 4.4% of the library has one in this group of screens.
EBI2 antag: EBI2 receptor antagonists, beta-arrestin recruitment, primary screen, cell-based, luminescence, 7a,25-OHC stimulation, uHTS. 7a,25-OHC stimulated. actives 0.81% (n = 360,000). inhibition, % at 5 µM. AID 651636, 2012; in the data active = inhibition above about 38%;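 note: enzyme fragment complementation signal reports receptor beta-arrestin coupling in cells; 0% = agonist plus DMSO wells and 100% = wells without agonist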
Target sequence (P32249 whole entry, looked up, the tested form may be a part): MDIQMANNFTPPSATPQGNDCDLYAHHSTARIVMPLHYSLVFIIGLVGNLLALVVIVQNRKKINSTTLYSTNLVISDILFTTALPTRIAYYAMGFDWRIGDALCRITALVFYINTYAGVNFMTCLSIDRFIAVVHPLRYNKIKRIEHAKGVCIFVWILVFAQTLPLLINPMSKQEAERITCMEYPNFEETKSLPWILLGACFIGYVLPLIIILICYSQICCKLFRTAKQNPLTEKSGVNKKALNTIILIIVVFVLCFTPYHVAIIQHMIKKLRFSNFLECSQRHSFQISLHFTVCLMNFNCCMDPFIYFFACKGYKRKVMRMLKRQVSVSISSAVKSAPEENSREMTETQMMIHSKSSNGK
MPTP block: mitochondrial permeability transition pore inhibitors, primary screen, biochemical, isolated mouse mitochondria, absorbance | Ca2+ swelling absorbance, 30 min | inhibition, % at 10 µM | actives 1.4% (n = 360,000) | AID 602449, 2012;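 active = inhibition of 50% or more, scaled per plate between neutral and stimulator controls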;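 note: 0% = DMSO wells given calcium and 100% = 1 mM EGTA wells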
GRIN3A LBD mod: binders of NR3A ligand-binding domain, primary screen, biophysical, differential scanning fluorimetry, uHTS; AID 1259313, 2017; NR3A LBD differential scanning fluorimetry, Tm shift; 0% = protein alone, 100% = glycine-bound protein; Tm shift relative to glycine control, % at 25 µM; actives 2.5% (n = 340,000);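 active = melting temperature shift of at least 10% of the positive control shift, at one fixed dose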
SENP1 FRET inh: human SENP1 catalytic domain inhibitors, primary screen, biochemical, FRET, uHTS; Sentrin-specific protease 1 (Homo sapiens), Q9P0U3; recombinant SENP1 catalytic domain, CyPet-SUMO1-YPet FRET cleavage; inhibition, % at 10 µM; actives 0.21% (n = 360,000); AID 624204, 2012;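 active = inhibition at least 30% at 10 µM, raw YFP signal under a set limit, fluorescence ratio 0.5 to 1.5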;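 note: 0% = enzyme with DMSO and 100% = no enzyme wells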
Target sequence (Q9P0U3 419-644 limits assumed): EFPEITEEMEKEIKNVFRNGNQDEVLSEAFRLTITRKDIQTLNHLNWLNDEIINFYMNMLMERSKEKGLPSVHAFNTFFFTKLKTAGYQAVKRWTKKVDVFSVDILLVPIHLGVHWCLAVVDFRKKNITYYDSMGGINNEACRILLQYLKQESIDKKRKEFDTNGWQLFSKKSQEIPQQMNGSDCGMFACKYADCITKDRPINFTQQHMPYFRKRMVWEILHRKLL
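Material: hSENP1 catalytic domain, recombinant; medium: Tris pH 8 with BME, BSA, NP40 and catalase; compound: single concentration of 10 µM compound, 0.5% DMSO final; technique: FRET read of cyan and yellow fluorescence; timing: 50 min enzyme reaction, room temperature, light-protected; reagent: SFCypet-SUMO1-SFYpet substrate at 25 nM; control set: no-enzyme low, enzyme-DMSO high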
EBI2 conf: EBI2 antagonist hit retest, beta-arrestin, confirmation, cell-based, single concentration, luminescence, 7a,25-OHC stimulation. shares compounds with EBI2 antag. 7a,25-OHC antagonism. inhibition, % at 5 µM. actives 29% (n = 2,400);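 active = inhibition of at least 50%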
EBI2 ag: EBI2 agonist activity of antagonist hits, confirmation, counter-screen for EBI2 antagonist project, cell-based, single concentration, agonist mode, luminescence; shares compounds with EBI2 antag; EBI2-expressing cells, 60 min; 0% vehicle, 100% 7α,25-dihydroxycholesterol control; activation, % at 5 µM; 2,400 tested, under 10 active;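 active = activation of at least 50%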
bGal cs: E. coli beta-galactosidase enzyme inhibition, confirmation, counter-screen for EBI2 antagonist project, biochemical, luminescence, single concentration; shares compounds with EBI2 antag; purified beta-galactosidase, luminescent Galacton Star, 15 min; inhibition, % at 5 µM; actives 1% (n = 2,400);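 active = replicate-average signal at least 3 plate SD below neutral wells, shown as high inhibition, flagging enzyme-inhibiting false positives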;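 note: 0% = DMSO wells with enzyme and 100% = wells lacking enzyme; higher means stronger loss of beta-gal luminescence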
* hit, by the source's call; / = no result given.

SMILES | EBI2 antag | MPTP block | GRIN3A LBD mod | SENP1 FRET inh | EBI2 conf | EBI2 ag | bGal cs
CCc1nnc(NC(=O)c2nc(S(=O)(=O)Cc3cccc(C)c3)ncc2Cl)s1 | 28 | -1 | 0 | 2 | / | / | /
Cc1ccc(C)c(N2CCN(C(=O)c3ccc4nc(-c5ccco5)c(-c5ccco5)nc4c3)CC2)c1 | 44* | 18 | -2 | -18 | 33 | -1 | 11
O=C(CSc1ccc2ccccc2n1)N1CCC(c2noc3ccc(F)cc23)CC1 | 38* | 9 | -6 | 4 | 2 | 2 | 3
Cc1cccc(N2C(=O)/C(=C\c3ccc(OC(F)F)cc3)c3ccccc3C2=O)c1 | 61* | -4 | 4 | -26 | 49 | 0 | 4
CSc1ccc(CN(C)C(=O)c2cc(=O)c3ccccc3o2)cc1 | 78* | 0 | 0 | 0 | 60* | -1 | -14
CCOC(=O)NC(=O)/C(C#N)=N/Nc1ccc(F)cc1 | 78* | 4 | -10 | 0 | 11 | 1 | -14
CCOC(=O)c1cc(-c2ccccc2)sc1NC(=O)C(C)OC(=O)c1cccc(S(=O)(=O)N(C)C)c1 (centres undefined) | 27 | 4 | 1 | 1 | / | / | /
COc1ccccc1C(=O)Nc1nc(-c2cccs2)c(NC(C)=O)s1 | 2 | 0 | 1 | 1 | / | / | /
CCN(c1ccccc1)S(=O)(=O)c1cccc(C(=O)Nc2ccc(C)cn2)c1 | 7 | -2 | 2 | 2 | / | / | /
O=C(Nc1ccccc1Cc1ccccc1)c1ccccc1F | -6 | -2 | 0 | -2 | / | / | /
O=C(CSc1nnc(Nc2ccccc2)s1)NCc1cccs1 | -9 | 0 | 1 | -2 | / | / | /
CCN(CC)CCSc1nnc2c3cc(C)ccc3n(Cc3ccccc3)c2n1 | 74* | 3 | 4 | 1 | 52* | 1 | -1
C#Cc1ccc([C@H]2C=C(C(=O)N3CCN(Cc4ccc5c(c4)OCO5)CC3)O[C@@H](OCC)[C@@H]2CCCO)cc1 | 55* | 0 | -1 | -2 | 22 | 1 | 5
O=C(CC1SC(N2CCCCC2)=NC1=O)Nc1cccc(C(=O)N2CCCC(C(F)(F)F)C2)c1 (centres undefined) | -7 | -1 | 1 | 1 | / | / | /
CCN(CC)S(=O)(=O)c1ccc2oc(C(=O)NC3CCCc4ccccc43)c(C)c2c1 (centres undefined) | 43* | 1 | -1 | 0 | 10 | -2 | -12
COc1ccc([N+](=O)[O-])c(O)c1C(C)=O | -6 | 0 | 0 | 0 | / | / | /
COc1ccccc1-n1c(SCC(=O)Nc2cccc(C)c2)nc2c(c1=O)SCC2 | 0 | -1 | 1 | -6 | / | / | /
Cc1ccc(C(=O)Cn2c(C(=O)/C=C/c3ccccc3)nc3ccccc32)cc1 | 48* | 1 | 1 | -1 | 36 | 0 | 7
c1ccc(-c2csc(Nc3nc(N4CCOCC4)nc(N4CCOCC4)n3)n2)cc1 | 50* | -1 | 1 | 1 | 37 | -1 | -10
COc1ccc(/C=N/NC(=O)C(=O)N2CCCCCC2)cc1[N+](=O)[O-] | 1 | -1 | -3 | 3 | / | / | /
COCCNc1nc(NCCOc2ccccc2)c2sc(-c3ccccc3)cc2n1 | 47* | 7 | / | 0 | 45 | 0 | 6
CCOc1ccc(S(=O)(=O)c2c(C(=O)c3ccccc3)cnc3cc4c(cc23)OCCO4)cc1 | 52* | -1 | 0 | -2 | 25 | -1 | -11
O=C(Cc1n[nH]c(=O)c2ccccc12)Nc1cccc(S(=O)(=O)N2CCCCCC2)c1 | -9 | 0 | 1 | 0 | / | / | /
C/C=C/c1ccc(OCCCCNCc2ccco2)c(OC)c1 | -6 | 0 | 0 | -4 | / | / | /
COc1ccc(NC(=O)c2ccc3ncsc3c2)cc1 | 0 | 2 | -10 | -3 | / | / | /
SMILES | EBI2 antag | MPTP block | GRIN3A LBD mod | SENP1 FRET inh | EBI2 conf | EBI2 ag | bGal cs
O=C(CCCN1C(=O)C(c2ccccc2)Oc2cccnc21)NCCc1ccc(Cl)cc1 (centres undefined) | 41 | 4 | -2 | -2 | / | / | /
NS(=O)(=O)c1cccc(Nc2nc3ccccc3nc2NS(=O)(=O)c2ccc(Cl)cc2)c1 | 63* | 7 | 28* | 2 | 53* | -1 | 6
Fc1ccc(Nc2ccc(-c3ccc(F)cc3)nn2)cc1 | 60* | 1 | 26* | 1 | 28 | -1 | -7
CCc1cc2cccc(C)c2nc1SCC(=O)NNC(=O)c1ccco1 | -11 | 1 | -1 | 1 | / | / | /
CCOC(=O)C1=C[C@@H](C(C)(C)C)N(S(=O)(=O)c2ccc(C)cc2)[C@H]1c1ccc(C#N)cc1 | 42* | -1 | / | 0 | 30 | 1 | 6
COc1ccc(CCC(=O)N2CCN(S(=O)(=O)c3cccc(Cl)c3)CC2)cc1 | 72* | 0 | -1 | 0 | 47 | 0 | -17
CCOc1ccc(NC(=S)Nc2cccnc2)cc1 | 58* | -2 | -8 | -2 | 24 | -1 | -10
Cc1cc(C)nc(NC(=O)c2csnn2)c1 | -14 | 0 | -3 | -4 | / | / | /
COc1ccc(C(=O)NNC(=O)CSc2nnc(-c3ccc(O)cc3)n2C)cc1 | 69* | -4 | 0 | 4 | 45 | 0 | 8
COc1cc(O)oc1C=Nc1ccc(C(=O)O)cc1 | 2 | 3 | -1 | 0 | / | / | /
Cc1n[nH]c(C)c1Sc1ccccc1N=Cc1cc(Cl)cc([N+](=O)[O-])c1O | 14 | 37 | -13 | 24 | / | / | /
COc1ccc(N(CC(=O)NCCSc2ccccc2)S(=O)(=O)c2ccccc2)cc1OC | 48* | 0 | 0 | 2 | 27 | 1 | 0
O=C(c1ccc(OC2CCN(CCO)CC2)cc1)N1CCCC1 | 3 | 1 | 2 | -2 | / | / | /
O=C(c1ccc2ccccc2c1)N1CCN(c2ccccc2)CC1 | 83* | 4 | -3 | 3 | 68* | 0 | -10
